# ATG4B inh – inhibitors of human ATG4B cysteine protease | Q9Y4P1 | ATG4B cleavage of LC3-PLA2, NBD-HPC fluorescence, 1 h | 0.51% of 340,000 active | inhibition, % at 8.33 µM; in the data active means inhibition above about 40%
# Target sequence (Q9Y4P1 whole entry, looked up): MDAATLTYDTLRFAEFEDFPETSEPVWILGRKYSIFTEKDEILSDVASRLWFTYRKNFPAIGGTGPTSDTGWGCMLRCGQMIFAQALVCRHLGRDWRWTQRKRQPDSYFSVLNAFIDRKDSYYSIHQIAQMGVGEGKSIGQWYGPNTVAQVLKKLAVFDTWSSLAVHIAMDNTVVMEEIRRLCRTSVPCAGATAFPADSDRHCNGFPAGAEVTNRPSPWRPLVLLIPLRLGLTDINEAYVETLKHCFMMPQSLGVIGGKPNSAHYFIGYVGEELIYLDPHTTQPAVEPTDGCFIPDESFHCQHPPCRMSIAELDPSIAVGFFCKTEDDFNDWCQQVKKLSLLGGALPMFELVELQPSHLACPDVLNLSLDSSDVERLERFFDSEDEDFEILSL
# NALP3 yeast inh – inhibitors of NALP3 inflammasome in yeast; Yeast reconstituted NLRP3/ASC/caspase-1, beta-gal luminescence, 24 h; inhibition, % at 10 µM; 0.39% of 330,000 active;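 active means inhibition of 50% or more; inactive means inhibition below 50%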;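 further: plate controls were induced DMSO wells for no effect and uninduced yeast grown without galactose for full effect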
# ALR inh – human ALR oxidase inhibition via reduced H2O2 | P55789 | 3.8% of 290,000 active | purified ALR, DTT oxidation, H2O2 HRP-luminol luminescence | inhibition, % (test concentration not listed);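 active means mean replicate inhibition above about 79%, with every replicate also reaching it, limit read from the data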
# Target sequence (P55789 whole entry, looked up): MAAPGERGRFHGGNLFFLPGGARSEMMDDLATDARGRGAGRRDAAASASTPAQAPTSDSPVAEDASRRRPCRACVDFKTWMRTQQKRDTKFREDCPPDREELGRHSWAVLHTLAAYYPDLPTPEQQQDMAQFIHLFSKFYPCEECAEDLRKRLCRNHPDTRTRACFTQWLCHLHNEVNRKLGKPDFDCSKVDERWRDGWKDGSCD
# Calb FLC – affects C. albicans growth with fluconazole. 0.57% of 300,000 active. growth inhibition, % (concentration not given with the values). C. albicans CaCi-2 (fluconazole-resistant clinical isolate) + fluconazole, Alamar Blue growth, 48 h;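 active means growth inhibition above about 58% in most replicates, limit read from the data, passing the limit was not always enough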;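 further: all wells also contain fluconazole at 8 µg/ml as a sub-toxic cotreatment; 0% = median of DMSO wells and 100% = median of geldanamycin control wells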
# NALP1 inh – blocks the NALP1 inflammasome reconstituted in yeast; 0.61% of 280,000 active; AID 2071; S. cerevisiae NALP1/ASC/caspase-1 growth, X-gal OD620, 72 h; inhibition, % at 10 µM; in the data active means inhibition mostly above about 24%, no sharp cut-off; inactive means mostly below about 32%
# UCH37 DUB inh – blocks the human deubiquitinase UCH37. Q9Y5K5. purified proteasome/UCH37, Ub-AMC cleavage fluorescence. inhibition, % (test concentration not listed). 0.33% of 330,000 active;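 active means mean inhibition over replicate wells above about 20%, limit read from the data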;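 further: 0% = compound-free wells with enzyme and 100% = wells lacking proteasome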
#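 Material: human UCH37 enzyme supplied as purified proteasome complex / Amount: 0.15 nM proteasome as dispensed / Buffer or medium: pH 7.4 Tris-HCl (50 mM) with ovalbumin, ATP-MgCl2, DTT / Times: preincubation 30 min, reaction 25 min, room temperature / Technique: AMC fluorescence from Ub-AMC cleavage, excitation 355 nm, emission 460 nm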
# Starred values were filed as active, the others as inactive; i = inactive; ? = inconclusive; . = no result shown. The list is not random: actives were taken first. Their share in the collection is about 4.8%.
SMILES,ATG4B inh,NALP3 yeast inh,ALR inh,Calb FLC,NALP1 inh,UCH37 DUB inh
O=C(CN1CCN(Cc2ccc(Cl)cc2)CC1)NN=Cc1ccccc1F,.,.,.,.,.,3
CC(C)(C)OC(=O)NCCCCCNC(=O)c1nc[nH]c1C(=O)NCC(=O)OCc1ccccc1,-1,2,1,.,.,1
O=C(NN=Cc1cccc(O)c1)c1ccc(COc2ccccc2Br)cc1,.,.,.,.,.,4
Cc1nnc2sc(SCc3ccccc3Cl)nn2c1=O,6,24,96*,?,4,2
CC(C)c1ccc2nc(N)sc2c1,-4,-11,-1,8,-10,6
Fc1ccc(Nc2ccnc(Nc3ccc(F)cc3)n2)cc1,-7,21,-4,33,84*,3
O=C(N[C@@H](Cc1ccccc1)C(=O)CCl)OCc1ccccc1,4,18,97*,.,.,6
CC(NC(=O)c1ccco1)C1CCCO1 (stereo not given),4,-3,-7,-13,44*,-1
O=[N+]([O-])c1ccc(Nc2ccccc2)c2nonc12,2,22,30,89*,16,.
O=C(OC1CCOC1=O)c1ccccc1C(=O)c1ccc(Cl)c([N+](=O)[O-])c1 (stereo not given),7,8,.,.,.,2
CCN(CC(=O)NCc1ccc(F)cc1)C(=O)/C=C/c1cccs1,-8,6,1,1,2,4
CCOC(=O)c1c(C)n(-c2ccccc2)c2ccc(OCCN(C)C)cc12,-3,12,-12,8,44*,2
COc1ccc(N2CCN(c3ccc(N)cc3C#N)CC2)cc1,4,30,86*,7,3,-15
CCOc1ccc(NC(=S)Nc2cccc3cnccc23)cc1,6,15,10,39,1,0
Cc1cc(O)ccc1NC(=O)c1ccccc1,-2,25,99*,-7,-5,-3
COc1cc(/C=C2\SC(=S)N(NS(=O)(=O)c3ccccc3)C2=O)cc(OC)c1OC,-6,19,.,30,14,8
CCCS(=O)(=O)N1CCN=C1SCc1cccc2ccccc12,1,26,99*,0,-3,5
N=c1sccn1CC(=O)Nc1cccc2ccccc12,2,12,-31,?,6,20*
O=C(c1ccccc1N1CCOCC1)N1CCCC(Nc2ccc(F)cc2)C1 (stereo not given),-5,13,98*,6,-3,0
COc1cc(C=NNC(=O)c2cccc(NC(=O)c3ccccc3Cl)c2)ccc1O,.,.,.,.,.,0
Nc1ccc(Nc2ccccc2)c(S(=O)(=O)O)c1,22,-1,.,9,7,.
COc1ccc(N2CC(NC(=O)Nc3ccccc3)CC2=O)cc1 (stereo not given),31,-11,-5,-2,2,6
CC(Cl)C(=O)NNc1cccc(Cl)n1 (stereo not given),2,-3,97*,-4,-14,2
CC(=NNC(=O)CSCc1ccc(Cl)cc1)c1ccc(NC(=O)c2ccccc2)cc1,.,.,.,.,.,-3
N#CC1=C(SCC(=O)c2ccccc2)NC2=C(C(=O)CCC2)C1c1ccco1 (stereo not given),-4,14,87*,-2,0,6
SMILES,ATG4B inh,NALP3 yeast inh,ALR inh,Calb FLC,NALP1 inh,UCH37 DUB inh
Cc1ccc(C(=O)N2CCCC(Nc3ccc(C(C)C)cc3)C2)cn1 (stereo not given),32,10,65,-4,26,2
c1ccc(N2N=C(c3cccs3)CC2c2ccco2)cc1 (stereo not given),5,5,97*,12,0,i
C/C(=N\NC(=O)CCCNc1cccc(C)c1)c1ccncc1,-5,-5,93*,0,18,.
Cc1cc(C)cc(NC(=O)CSc2nc3[nH]c(=O)cc(O)c3s2)c1,-9,17,98*,-3,1,5
CN(C)c1ccc(NC(=O)C2CCCN(S(=O)(=O)c3ccccc3)C2)cc1 (stereo not given),0,7,100*,-17,23,1
Nc1c(N)c2ccccc2oc1=O,-2,9,6,3,39,0
O=C(NN=Cc1ccccc1Cl)c1cccc(F)c1,.,.,.,.,.,3
COc1cc([N+](=O)[O-])cc(C=NNC(=O)C(C)Nc2ccccc2C)c1O (stereo not given),.,.,.,.,.,20*
CSCc1ccc(C(=O)N2CCCC(Nc3ccc(F)cc3)C2)o1 (stereo not given),8,18,98*,-2,10,2
COc1ccc(C2c3[nH]c4ccccc4c3C[C@H]3C(=O)N(c4ccccc4C(=O)N4CCC(C(=O)O)CC4)C(=O)N23)cc1 (stereo not given in full),-16,9,10,-6,24,4
COc1cc(CNC(C)(C)CO)cc(Br)c1OCc1ccc(Cl)cc1Cl,1,10,-22,-1,58*,8
Cc1ccc(SCC(=O)c2ccc(CC(=O)O)s2)cc1,-6,19,.,-1,-5,.
O=C(CN1CCS(=O)(=O)CC1)NN=Cc1cccc(C(F)(F)F)c1,.,.,.,.,.,3
O=C(CSc1nc(O)cc(=O)n1-c1ccccc1)Nc1ccc2c3c(cccc13)CC2,-3,10,99*,0,20,-1
CC(=NNC(=O)c1ccc(Cl)s1)c1ccc(NC(=O)COc2ccc(Cl)cc2)cc1,.,.,.,.,.,-11
COC(=O)C1=C(C)NC(C)=C(C(=O)OC)C1c1ccc(NC(C)=O)cc1,-13,-1,-6,2,15,-56
COc1cc(/C=C/C(=O)OCC(=O)NCc2ccccc2OC)ccc1O,-1,14,84*,10,.,-6
Cc1ccc(-c2nnc(SCC(=O)N3CCOCC3)nc2-c2ccc(C)cc2)cc1,-2,17,95*,0,6,0
CC(C)C(=O)NN=Cc1ccc(OCc2ccccc2)cc1,.,.,.,.,.,4
CCN(CC)C(=O)C(=O)NN=Cc1cccc(Br)c1,.,.,.,.,.,3
Cc1cccc(OCC(=O)Nc2cc(NC(=O)COc3cccc(C)c3C)cc(C(=O)O)c2)c1C,1,11,80*,-2,.,0
O=C(Nc1nc(-c2ccccc2)c(-c2ccccc2)o1)c1ccc(F)cc1,7,-39,3,-1,-3,-1
O=C(NN=C/C(Br)=C\c1ccccc1)c1ccco1,.,.,.,.,.,7
Cc1cccc(/C(N)=N/OC(=O)Cc2cccc3ccccc23)c1,2,20,-10,-7,2,2
NC1=NC(=O)/C(=C/c2cn(CCC(=O)O)nc2-c2ccc(Cl)cc2)S1,-3,.,98*,5,11,15
COc1ccc(NCC(=O)N/N=C/C2CCCCC2)cc1,-3,7,92*,-9,-8,.
Cc1cc(=O)[nH]c(N/N=C/c2ccc(O)c(O)c2)n1,2,18,99*,-3,-1,.
NC(=S)NN=C1CC(n2nnnc2-c2ccccc2)C2COC1O2 (stereo not given),.,.,.,.,.,3
COc1ccc(-n2nc(C)cc2Nc2ccccc2C(=O)O)cc1,-7,16,99*,3,3,2
O=C(NN=Cc1ccc(O)cc1O)c1ccc(NC(=O)C2CCCCC2)cc1,.,.,.,.,.,-9

# From PubChem BioAssay
